ChEMBL document CHEMBL1134636, “Structure-activity studies on nociceptin analogues: ORL1 receptor binding and biological activity of cyclic disulfide-containing analogues of nociceptin peptides” (J Med Chem, 2001)
Peptide text beside a SMILES is read from it.

Key:
Nociceptin receptor [1] = molecular target: T1, Nociceptin receptor (Homo sapiens, UniProt P41146); test: Efficacy for human ORL1 receptor expressing HEK293 cells; format: functional, cell-based
In short: (§1)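 Membranes from HEK-293 cells expressing human ORL1 (10 μg) were incubated for 30 min at 24 °C with peptides (0.01 nM to 10 μM) in 20 mM HEPES pH 7.4 with 100 mM NaCl, 10 mM MgCl₂, 1 mM EDTA, 5 μM GDP and 400 pM [³⁵S]GTPγS. Binding was read with WGA-coated SPA beads.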

Nociceptin receptor [2] = molecular target: T1, Nociceptin receptor; test: Efficacy for human ORL1 receptor expressing HEK293 cell membrane; format: functional, cell-based; in short: as §1
Nociceptin receptor [3] = molecular target: T1, Nociceptin receptor; test: Displacement of [3H]NC from human ORL1 receptor expressing HEK293 cell membrane; format: cell membranes

T1 sequence (P41146 whole entry): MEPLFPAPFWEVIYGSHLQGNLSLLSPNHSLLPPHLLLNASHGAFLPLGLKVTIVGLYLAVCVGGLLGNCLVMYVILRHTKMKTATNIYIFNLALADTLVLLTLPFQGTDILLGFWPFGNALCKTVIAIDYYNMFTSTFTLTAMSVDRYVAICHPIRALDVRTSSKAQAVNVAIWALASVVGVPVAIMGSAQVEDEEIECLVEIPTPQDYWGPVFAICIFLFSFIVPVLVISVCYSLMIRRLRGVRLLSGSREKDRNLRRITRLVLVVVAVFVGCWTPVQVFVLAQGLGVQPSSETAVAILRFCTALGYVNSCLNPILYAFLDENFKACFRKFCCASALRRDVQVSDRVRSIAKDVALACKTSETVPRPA

| SMILES | EC50 (Nociceptin receptor [1]) | Emax (Nociceptin receptor [2]) | IC50 (Nociceptin receptor [3]) |
| --- | --- | --- | --- |
| C[C@H](NC(=O)[C@H](CS)NC(=O)[C@H](CCCCN)NC(=O)[C@H](CCCN=C(N)N)NC(=O)[C@H](C)NC(=O)[C@H](CS)NC(=O)[C@@H](NC(=O)[C@H](Cc1ccccc1)NC(=O)CNC(=O)CNC(=O)[C@@H](N)Cc1ccccc1)[C@@H](C)O)C(=O)N[C@@H](CCCN=C(N)N)C(=O)N[C@@H](CCCCN)C(N)=O (H-FGGFTCARKCARK-NH2) | 29.7 nM | 94% | 3.03 nM |
| CC(C)C[C@H](NC(=O)[C@H](CCCCN)NC(=O)[C@H](CCCN=C(N)N)NC(=O)[C@H](C)NC(=O)[C@H](CO)NC(=O)[C@H](CCCCN)NC(=O)[C@H](CCCN=C(N)N)NC(=O)[C@H](C)NC(=O)CNC(=O)[C@@H](NC(=O)[C@H](Cc1ccccc1)NC(=O)CNC(=O)CNC(=O)[C@@H](N)Cc1ccccc1)[C@@H](C)O)C(N)=O (H-FGGFTGARKSARKL-NH2) | 1.97 nM | 105% | 0.52 nM |
| C[C@@H](O)[C@H](NC(=O)[C@H](Cc1ccccc1)NC(=O)CNC(=O)CNC(=O)[C@@H](N)Cc1ccccc1)C(=O)NCC(=O)N[C@@H](CS)C(=O)N[C@@H](CCCN=C(N)N)C(=O)N[C@@H](CCCCN)C(=O)N[C@@H](CO)C(=O)N[C@@H](CS)C(=O)N[C@@H](CCCN=C(N)N)C(=O)N[C@@H](CCCCN)C(N)=O (H-FGGFTGCRKSCRK-NH2) | 26.3 nM | 99% | 8.7 nM |
| C[C@H](NC(=O)[C@@H]1CSSC[C@H](NC(=O)[C@@H](NC(=O)[C@H](Cc2ccccc2)NC(=O)CNC(=O)CNC(=O)[C@@H](N)Cc2ccccc2)[C@@H](C)O)C(=O)N[C@@H](C)C(=O)N[C@@H](CCCNC(=N)N)C(=O)N[C@@H](CCCCN)C(=O)N1)C(=O)N[C@@H](CCCNC(=N)N)C(=O)N[C@@H](CCCCN)C(N)=O (HELM PEPTIDE1{F.G.G.F.T.C.A.R.K.C.A.R.K.[am]}$PEPTIDE1,PEPTIDE1,6:R3-10:R3$$$V2.0) | 31.3 nM | 99% | 0.833 nM |
| C[C@@H]1NC(=O)[C@H](CO)NC(=O)[C@H](CCCCN)NC(=O)[C@H](CCCNC(=N)N)NC(=O)[C@@H](NC(=O)CNC(=O)[C@@H](NC(=O)[C@H](Cc2ccccc2)NC(=O)CNC(=O)CNC(=O)[C@@H](N)Cc2ccccc2)[C@@H](C)O)CSSC[C@@H](C(N)=O)NC(=O)[C@H](CCCCN)NC(=O)[C@H](CCCNC(=N)N)NC1=O (HELM PEPTIDE1{F.G.G.F.T.G.C.R.K.S.A.R.K.C.[am]}$PEPTIDE1,PEPTIDE1,7:R3-14:R3$$$V2.0) | 25 nM | – | 4.97 nM |
| C[C@@H](O)[C@H](NC(=O)[C@H](Cc1ccccc1)NC(=O)CNC(=O)CNC(=O)[C@@H](N)Cc1ccccc1)C(=O)NCC(=O)N[C@H]1CSSC[C@@H](C(=O)N[C@@H](CCCN=C(N)N)C(=O)N[C@@H](CCCCN)C(N)=O)NC(=O)[C@H](CO)NC(=O)[C@H](CCCCN)NC(=O)[C@H](CCCN=C(N)N)NC1=O (HELM PEPTIDE1{F.G.G.F.T.G.C.R.K.S.C.R.K.[am]}$PEPTIDE1,PEPTIDE1,7:R3-11:R3$$$V2.0) | 156 nM | 120% | 3.04 nM |
